Screening data from PubChem.
This is a sample that favours compounds with a hit; in the whole collection about 4.2% have one here.
CHO parental Ca = ATP-evoked calcium signal inhibitors, parental CHO, primary screen, counter-screen for OX1R antagonist project, cell-based, fluorescence, Fluo-8 calcium dye; AID 463079, 2010; inhibition, % at 5.6 µM; 330,000 compounds, 0.63% hits; parental CHO-K1, ATP-induced calcium, Fluo-8 fluorescence;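 active = inhibition above that plate's mean sample inhibition plus 3 SD, cut at about 26% in these data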;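 note: 0% = ATP-challenged DMSO wells and 100% = DMSO wells without ATP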
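Assay system: parental CHO cells; Read-out basis: percent inhibition of ATP-evoked calcium rise, normalized to controls; Benchmarks: ATP and no-ATP DMSO wells; Compound dosing: single nominal dose of 5.6 µM per compound; Signal: Fluo-8 calcium dye fluorescence; Also added: ATP as calcium-mobilizing challenge; Repeats: singlicate.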
TAAR1 antag = human TAAR1 antagonists, primary screen, Fluo-8 calcium fluorescence, CHO RD-HGA16 cells; Trace amine-associated receptor 1 (Homo sapiens), Q96RJ0; antagonist; inhibition, % at 3 µM; 360,000 compounds, 1.5% hits;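 active = inhibition above a per-plate cutoff, the mean inhibition of test compounds on that plate plus 3 SD, cut at about 49% in these data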;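 note: 0% = DMSO plus EC80 beta-PEA response and 100% = DMSO alone without agonist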
Target sequence (Q96RJ0 whole entry, looked up): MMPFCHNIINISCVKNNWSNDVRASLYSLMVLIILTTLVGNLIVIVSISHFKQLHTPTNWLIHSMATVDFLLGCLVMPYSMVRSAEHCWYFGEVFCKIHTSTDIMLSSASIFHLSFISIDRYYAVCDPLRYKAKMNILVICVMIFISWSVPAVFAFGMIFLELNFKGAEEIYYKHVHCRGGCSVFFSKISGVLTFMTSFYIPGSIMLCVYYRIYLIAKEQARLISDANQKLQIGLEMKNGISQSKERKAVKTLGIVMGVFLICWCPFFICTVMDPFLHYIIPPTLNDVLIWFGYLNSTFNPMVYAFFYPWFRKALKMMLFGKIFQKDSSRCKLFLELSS
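Material: CHO RD-HGA16 cells bearing hTAAR1; compound dosing: one-point dosing, 3 µM nominal final; schedule: dye loading 75 min at 37 °C, then 30 min room temperature; measured by: calcium fluorescence with Fluo-8; control set: vehicle and agonist controls; replication: n of 1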
GalR3 antag = GalR3 antagonists in HEK293 cells, primary screen, cell-based, fluorescence readout; Galanin receptor type 3 (Homo sapiens), O60755; HEK293 GalR3-CNG cAMP membrane potential fluorescence; galR3 body fused to GalR1 C-terminus; inhibition, % at 3 µM; 360,000 compounds, 0.44% hits;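 active = inhibition above the screen-wide average plus 3 SD, cut at about 13% in these data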;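 note: forskolin and galanin both at EC90 stimulate the cells; cAMP rise reported by CNG channel membrane potential dye signal; 0% = forskolin plus galanin with DMSO and 100% = forskolin alone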
Target sequence (O60755 1-299 limits assumed): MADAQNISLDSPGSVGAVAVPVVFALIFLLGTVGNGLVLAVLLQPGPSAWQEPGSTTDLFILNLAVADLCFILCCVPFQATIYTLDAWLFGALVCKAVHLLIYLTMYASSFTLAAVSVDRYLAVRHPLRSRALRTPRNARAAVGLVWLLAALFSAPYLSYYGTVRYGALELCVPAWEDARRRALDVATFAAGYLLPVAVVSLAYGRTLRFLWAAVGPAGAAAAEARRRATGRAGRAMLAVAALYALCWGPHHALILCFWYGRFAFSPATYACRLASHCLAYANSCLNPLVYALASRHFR
TAAR1 agonist = human TAAR1 agonists, primary screen, Fluo-8 calcium fluorescence, CHO RD-HGA16 cells; Trace amine-associated receptor 1 (Homo sapiens), Q96RJ0; vehicle wells 0%, saturating PEA agonist 100%; activation, % at 3 µM; 360,000 compounds, 0.99% hits; AID 624467, 2012;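 active = activation above the mean activation of all test compounds in the run plus 3 SD, cut at about 38% in these data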
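Test system: RD-HGA16 (CHO) cells co-expressing Gα16 and hTAAR1 | Doses: Single dose, 3 µM | Schedule: 17-24 h seeding, 75 min 37 °C dye, 30 min RT | Evaluation: % activation from peak over basal fluorescence ratio, DMSO-to-PEA scaled | Technique: Kinetic Fluo-8 calcium fluorescence | Benchmarks: Low control DMSO, high control PEA (EC100)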
OX1R antag-1 = OX1R (HCRTR1) antagonists, primary screen, fluorescence, CHO/OX1R cells, Fluo-8 calcium, orexin A. inhibition, % at 5 µM. Fluo-8 calcium fluorescence. AID 434989, 2010. 330,000 compounds, 0.43% hits. Orexin/Hypocretin receptor type 1 (Homo sapiens), O43613;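 active = inhibition above its plate's threshold, mean inhibition of all tested compounds on the plate plus 3 SD, cut at about 37% in these data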;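 note: 0% = orexin A challenge wells and 100% = SB-334867-A antagonist wells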
OX1R antag-2 = antagonists of human orexin 1 receptor (OX1R) | Orexin/Hypocretin receptor type 1 (Homo sapiens), O43613 | OX1R-expressing cells, FRET antagonist read-out | inhibition, % at 6.6 µM | 330,000 compounds, 1.8% hits | AID 485270, 2010; in the data active = inhibition mostly above about 38%, no sharp cut-off; inactive = mostly below about 40%;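 note: 0% = agonist challenge alone and 100% = reference antagonist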
The depositor's hits bear a star; / = not tested or not shown; + = active, no number.

SMILES	CHO parental Ca	TAAR1 antag	GalR3 antag	TAAR1 agonist	OX1R antag-1	OX1R antag-2
CCN(CC)c1ccc(/C=C(\C#N)C(N)=O)cc1	/	11	-5	4	/	/
c1ccc2[nH]c(CSc3nc4ccccc4s3)nc2c1	-21	12	5	17	8	72*
O=C(C1CCN(c2ncnc3c2sc2cccc(F)c23)CC1)N1CCOCC1	-5	-8	-1	1	-5	30
COc1ccc(S(=O)(=O)N2CCOC2CNC(=O)C(=O)NCCc2c[nH]c3ccccc23)cc1C (stereo unspecified)	-1	37	/	9	5	55*
Cc1cccnc1NC(=O)Nc1cccc2ccccc12	-22	-1	-4	0	-10	45*
COc1ncnc2c1cnn2-c1ccccc1	7	-1	-1	4	-19	12
O=C(Nc1ccc(-n2nncc2-c2ccco2)cc1)c1cc2ccccc2oc1=O	54*	/	/	/	-13	10
CCCCNC(=S)Nc1cccc2cnccc12	0	0	1	10	-5	48
c1ccc(-c2nn3c(C4CCCCC4)nnc3s2)cc1	-2	-6	0	1	-34	28
O=C(Nc1ccc2c(c1)OCO2)C(=O)c1c[nH]c2ccccc12	30	2	1	15	-1	2
COc1cccc(-c2nc(NCc3ccccc3)c3ccccc3n2)c1O	-1	5	-8	0	-9	37*
COc1ccccc1/C=C/C(=O)OCC(=O)N1CCc2ccccc21	-36	7	-7	1	-4	32*
COc1ccc(N(C)S(=O)(=O)c2cccc(C(=O)OCC(=O)c3c(N)n(C)c(=O)n(C)c3=O)c2)cc1	0	73*	-4	18	20	13
COC(=O)c1ccccc1-c1c2ccc(=N)cc-2oc2cc(N)ccc12	102*	105*	-6	+	112*	30*
COc1ccccc1C1C(C(=O)c2ccc(C)o2)=C(O)C(=O)N1c1cc(C)on1 (stereo unspecified)	-6	-35	-7	0	-21	6
CCc1nc2c(OCc3ccc(C(F)(F)F)cc3)cccn2c1N(C)C(C)=O	/	-27	-1	0	/	/
Cc1ccc(NN2C(=O)C=C(c3ccc(Cl)cc3)C2=O)cc1	68*	58*	1	37	73*	39
Cc1cccc(NS(=O)(=O)c2nnc(NC(=O)c3ccc(C)c(C)c3)s2)c1	2	-1	2	-2	23	52*
COc1ccccc1C(c1nnnn1Cc1ccccc1)N1CCN(C2CCCC2)CC1 (stereo unspecified)	-17	-3	-9	6	-30	11
COc1ccc(S(=O)(=O)N2CCOC2CNC(=O)C(=O)NCCc2ccc(S(N)(=O)=O)cc2)cc1 (stereo unspecified)	72*	-7	/	0	-18	5
CC[C@@]1(O)C(=O)OCc2c1cc1n(c2=O)Cc2cc3c(CN(C)C)c(O)ccc3nc2-1	-4	-6	/	9	-16	46*
CN1CCN(c2nc(-c3ccncc3)nc3ccccc23)CC1	4	0	-4	6	-12	23
COCCNC(=S)N1CCCC(CO)C1 (stereo unspecified)	3	7	-5	4	2	11
COc1ccc(C2Nc3ccccc3C(=O)N2NS(C)(=O)=O)cc1OC (stereo unspecified)	-6	11	0	10	-3	8
COc1cc2c(cc1NC(=O)Nc1ccc(C)cc1)oc1ccccc12	-15	5	-3	2	-16	23
SMILES	CHO parental Ca	TAAR1 antag	GalR3 antag	TAAR1 agonist	OX1R antag-1	OX1R antag-2
CCc1ccccc1N(C)C(=O)CCc1nc(-c2ccc(C)cc2)no1	-14	21	-4	9	-5	11
CCCc1c(-c2ccc(Cl)cc2)ncn1Cc1ccccc1OC	/	-2	-8	4	/	/
COc1ccc2c(C)c(Cl)c(=O)oc2c1	-8	2	-4	2	-29	22
CC(=O)Nc1ccc(NC(=O)COC(=O)c2cc([N+](=O)[O-])ccc2N2CCOCC2)cc1	-5	-15	-2	1	0	25
O=C1COc2ccc(C(=O)COC(=O)c3ccccc3[N+](=O)[O-])cc2N1	-11	28	2	14	-6	16
Cc1cc2occ(CC(=O)N(C)CC(=O)Nc3ccccc3Cl)c2cc1C	-25	-49	-3	0	-18	54*
COc1ccc(NC(=O)CSCC(=O)Nc2cccc(S(=O)(=O)N3CCCCCC3)c2)cc1	-9	24	-1	9	-26	16
COc1ccc(C(=O)c2ccccc2C(=O)c2ccccc2)cc1	/	17	-5	2	/	/
O=C(Cc1ccc(N2CCNC2=O)cc1)N1CCCC(Nc2cccc(F)c2)C1 (stereo unspecified)	-13	-14	4	3	-78	4
O=C(Cn1cnc2ccccc21)Nc1ccc(SC(F)F)cc1	46*	13	74*	11	18	30
CC(O)C(NS(=O)(=O)c1ccc(Cl)cc1)C(=O)OCC(=O)c1ccc2c(c1)NC(=O)CO2 (stereo unspecified)	/	10	2	6	/	/
CC1(C)OC(=O)C(=NNc2ccccc2)C(=O)O1	4	-22	4	2	4	52
CCc1noc(C)c1C(=O)Nc1nc(-c2cccs2)cs1	-28	-15	4	3	-24	51*
CCC1(c2ccccc2)NC(=O)N(CC(=O)N(CC(=O)Nc2ccccc2C(F)(F)F)Cc2ccco2)C1=O (stereo unspecified)	-9	18	-3	44*	-9	7
Cc1cccc(S(=O)(=O)c2c(N)n(Cc3ccco3)c3nc4ccccc4nc23)c1	0	1	-8	9	-7	16
COCCCn1c(=NC(=O)c2ccccc2)c(C#N)cc2c(=O)n3cccc(C)c3nc21	10	-37	-2	2	2	55*
